For one assay, the system named is CCRF-CEM. Nature of the assay: Cytotoxicity against HCV infected human CEM cells. Format: cell-based.
The subject of the next assay is MT2. The assay is described as follows: Cytotoxicity against human MT2 cells. Format: cell-based. A digest of the protocol:
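Cell toxicity was measured in MT-2 human T cells bearing HTLV-1 and expressed as ID50.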

The test system of assay [1] is Human immunodeficiency virus 1. Nature of the assay: Antiviral activity against HIV1 infected in human MT2 cells. The assay is classed as functional, organism-based. Particulars: Human immunodeficiency virus 1, MT2.
The next assay relates to Hepatitis C virus. Nature of the assay: Antiviral activity against HCV infected in human CEM cells assessed as inhibition of viral replication. The assay is classed as functional, organism-based, Hepacivirus hominis. Particulars: CCRF-CEM.
Assay [2] in a line: Inhibition of PDGF binding to PDGFR.
Assay [3] can be described thus: Inhibition of VEGF binding to VEGFR.
A further assay has as its system Human alphaherpesvirus 1. Nature of the assay: Antiviral activity against HSV1 assessed as inhibition of viral replication. Format: functional, organism-based.
A further assay concerns Human alphaherpesvirus 2. The assay is described as follows: Antiviral activity against HSV2 assessed as inhibition of viral replication. The assay is classed as functional, organism-based.
Assay [4] has as its system Human immunodeficiency virus 1. The assay is described as follows: Antiviral activity against HIV1 infected in human CEMx174 cells. Format: functional, organism-based.
The next assay deals with Hepatitis B virus. Nature of the assay: Antiviral activity against HBV assessed as inhibition of viral replication. The assay is classed as functional, organism-based.
For assay [5], the system named is Human immunodeficiency virus 1. The assay is described as follows: Antiviral activity against HIV1 infected in human TZM-bl cells. The assay is classed as functional, organism-based. A digest of the protocol:
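Host cells were TZM-bl, a HeLa line carrying firefly luciferase driven by an HIV promoter.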

Activity calls are given as the source filed them. The rule behind the calls is not given here.

Regarding `CCCCOc1c2cc(C(=O)NCCN)cc1Cc1cc(C(=O)NCCN)cc(c1OCCCC)Cc1cc(C(=O)NCCN)cc(c1OCCCC)Cc1cc(C(=O)NCCN)cc(c1OCCCC)C2`, the concentration for half-maximal inhibition (IC50) was less than 12.5 µM with CCRF-CEM, 16 µM in the assay on MT2, less than 16 µM in [1] and 5.7 µM in the assay on Hepatitis C virus.

`O=C(O)c1cc2c(O)c(c1)Cc1cc(C(=O)O)cc(c1O)Cc1cc(C(=O)O)cc(c1O)Cc1cc(C(=O)O)cc(c1O)C2`: the half-maximal inhibitory concentration (IC50) (in the assay on CCRF-CEM; in the assay on MT2; in [1]; in the assay on Hepatitis C virus) was greater than 50 µM each time.

Take `CCCCOc1c2cc(C(=O)Nc3cc(C(=O)O)cc(C(=O)OCc4ccccc4)c3)cc1Cc1cc(C(=O)Nc3cc(C(=O)O)cc(C(=O)OCc4ccccc4)c3)cc(c1OCCCC)Cc1cc(C(=O)Nc3cc(C(=O)O)cc(C(=O)OCc4ccccc4)c3)cc(c1OCCCC)Cc1cc(C(=O)Nc3cc(C(=O)O)cc(C(=O)OCc4ccccc4)c3)cc(c1OCCCC)C2`: the IC50 in [2] is 0.19 µM; with CCRF-CEM, 12.5 µM; with MT2, greater than 50 µM; in assay [1] it was greater than 50 µM; in assay [3] it was 0.48 µM; with Hepatitis C virus, 25.6 µM.

In the case of `O=C(O)c1cc2c(OCc3ccccc3)c(c1)Cc1cc(C(=O)O)cc(c1OCc1ccccc1)Cc1cc(C(=O)O)cc(c1OCc1ccccc1)Cc1cc(C(=O)O)cc(c1OCc1ccccc1)C2`, the IC50 was 50 µM in the assay on CCRF-CEM, greater than 50 µM with MT2, 37.1 µM in assay [1] and greater than 50 µM in the assay on Hepatitis C virus.

On to `CCCCOc1c2cc(C(=O)N[C@@H](CCC(=O)O)C(=O)O)cc1Cc1cc(C(=O)N[C@@H](CCC(=O)O)C(=O)O)cc(c1OCCCC)Cc1cc(C(=O)N[C@H](CCC(=O)O)C(=O)O)cc(c1OCCCC)Cc1cc(C(=O)N[C@@H](CCC(=O)O)C(=O)O)cc(c1OCCCC)C2`, for which the IC50 with CCRF-CEM is 100 µM; in the assay on MT2 it was greater than 50 µM; in assay [1], 2.4 µM; in the assay on Hepatitis C virus, 4.1 µM.

Take `O=C(O)c1cc(NC(=O)c2cc3c(OCc4ccccc4)c(c2)Cc2cc(C(=O)Nc4cc(C(=O)O)cc(C(=O)O)c4)cc(c2OCc2ccccc2)Cc2cc(C(=O)Nc4cc(C(=O)O)cc(C(=O)O)c4)cc(c2OCc2ccccc2)Cc2cc(C(=O)Nc4cc(C(=O)O)cc(C(=O)O)c4)cc(c2OCc2ccccc2)C3)cc(C(=O)O)c1`: the IC50 in the assay on CCRF-CEM came out at 0.46 µM; with MT2, 18 µM; in assay [1], 0.3 µM; with Hepatitis C virus, 1.4 µM.

Consider `CCCCOc1c2cc(C(=O)Nc3cc(C(=O)O)cc(C(=O)O)c3)cc1Cc1cc(C(=O)Nc3cc(C(=O)O)cc(C(=O)O)c3)cc(c1OCCCC)Cc1cc(C(=O)Nc3cc(C(=O)O)cc(C(=O)O)c3)cc(c1OCCCC)Cc1cc(C(=O)Nc3cc(C(=O)O)cc(C(=O)O)c3)cc(c1OCCCC)C2`, for which the IC50 in assay [2] was 2.62 µM; in the assay with CCRF-CEM it was 50 µM; with MT2 it was greater than 50 µM; in assay [1], 0.36 µM; in assay [3] it was 4.96 µM; in the assay on Hepatitis C virus it was 1.8 µM. Also, the outcome with Human alphaherpesvirus 1, in the assay with Human alphaherpesvirus 2 and in the assay on Hepatitis B virus was inactive. Further, the result in assay [4] and in [5] was Active.

With `O=C(O)c1cc(NC(=O)c2cc3c(O)c(c2)Cc2cc(C(=O)Nc4cc(C(=O)O)cc(C(=O)O)c4)cc(c2O)Cc2cc(C(=O)Nc4cc(C(=O)O)cc(C(=O)O)c4)cc(c2O)Cc2cc(C(=O)Nc4cc(C(=O)O)cc(C(=O)O)c4)cc(c2O)C3)cc(C(=O)O)c1`, the results for the IC50 (in the assay on MT2; in assay [1]; with Hepatitis C virus) were greater than 50 µM, 6.7 µM and greater than 50 µM, respectively.

For the molecule `CCCCOc1c2cc(C(=O)O)cc1Cc1cc(C(=O)O)cc(c1OCCCC)Cc1cc(C(=O)O)cc(c1OCCCC)Cc1cc(C(=O)O)cc(c1OCCCC)C2`, the figures for the IC50 (with MT2; in [1]; in the assay with Hepatitis C virus) were 13 µM, 2.9 µM and 30.1 µM, respectively.

For the molecule `CCCCOc1c2cc(C(=O)Nc3cc(C(=O)O)cc(C(=O)NC4CCCCC4)c3)cc1Cc1cc(C(=O)Nc3cc(C(=O)O)cc(C(=O)NC4CCCCC4)c3)cc(c1OCCCC)Cc1cc(C(=O)Nc3cc(C(=O)O)cc(C(=O)NC4CCCCC4)c3)cc(c1OCCCC)Cc1cc(C(=O)Nc3cc(C(=O)O)cc(C(=O)NC4CCCCC4)c3)cc(c1OCCCC)C2`, the IC50 is 0.29 µM in [2]; greater than 50 µM in the assay with CCRF-CEM; greater than 50 µM in the assay on MT2; greater than 50 µM in [1]; greater than 10 µM in assay [3]; 4.1 µM in the assay on Hepatitis C virus.

Usually IC50 stands for the point on the concentration scale where inhibition reaches its midpoint.

The values above are taken from ChEMBL document CHEMBL1156302, “Discovery of a synthetic dual inhibitor of HIV and HCV infection based on a tetrabutoxy-calix[4]arene scaffold” (Bioorg Med Chem Lett, 2010).
